Test results published in ChEMBL document CHEMBL3769404, “Novobiocin Analogues That Inhibit the MAPK Pathway” (J Med Chem, 2016).
Values belong to the molecule of their own block, whether it stands above or below them. Calls of active or inactive are those of the source. The calls are words filed in the database; no cut-off is given here.

Tests used:
[1] = biological target: T1, Heat shock protein HSP90 (Homo sapiens) (UniProt P07900+P08238); test: Inhibition of Hsp90 in human A549 cells assessed as decrease in Her2 levels at five times IC50 value after 24 hrs by Western blot analysis; type: cell-based
Method in brief: (§1)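 MPER lysates with protease/phosphatase inhibitors. 15 µg protein per lane on reducing 10% SDS gels, transferred to PVDF, immunoblotted, HRP chemiluminescent detection.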

[2] = system: A549; test: Cytotoxicity against human A549 cells assessed as cell growth inhibition after 72 hrs by MTS assay; type: functional, cell-based; conditions: A549, 72 h
Method in brief: (§2)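 Cells grown to confluence, seeded at 2000 cells/well and left overnight to attach. Compound added across a concentration range in DMSO (1% final), then 72 h at 37 °C, 5% CO2. Growth read by MTS/PMS relative to 1% DMSO wells (100% growth). IC50 taken from two separate experiments, each in triplicate.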

[3] = biological target: T1, Heat shock protein HSP90 (Homo sapiens); test: Inhibition of Hsp90 in human A549 cells assessed as decrease in EGFR levels at five times IC50 value after 24 hrs by Western blot analysis; type: cell-based; method in brief: as §1
[4] = biological target: T1, Heat shock protein HSP90 (Homo sapiens); test: Inhibition of Hsp90 in human A549 cells assessed as decrease in c-Raf levels at five times IC50 value after 24 hrs by Western blot analysis; type: cell-based; method in brief: as §1
[5] = Cytotoxicity against human SKBR3 cells by MTS assay; conditions: SK-BR-3
[6] = biological target: T2, B-raf/RAF proto-oncogene serine/threonine-protein kinase (Homo sapiens) (UniProt P04049+P15056); test: Inhibition of B-Raf/C-Raf in human A549 cells assessed as decrease in phosphorylated ERK levels at five times IC50 value after 12 hrs by Western blot analysis; type: cell-based
[7] = biological target: T2, B-raf/RAF proto-oncogene serine/threonine-protein kinase (Homo sapiens); test: Inhibition of B-Raf/C-Raf in human A549 cells assessed as decrease in phosphorylated MEK levels at five times IC50 value after 12 hrs by Western blot analysis; type: cell-based
[8] = biological target: T2, B-raf/RAF proto-oncogene serine/threonine-protein kinase (Homo sapiens); test: Inhibition of B-Raf/C-Raf in human A549 cells assessed as effect on phosphorylated MEK levels at five times IC50 value after 24 hrs by Western blot analysis; type: cell-based; method in brief: as §1
[9] = biological target: T2, B-raf/RAF proto-oncogene serine/threonine-protein kinase (Homo sapiens); test: Inhibition of B-Raf/C-Raf in human A549 cells assessed as effect on phosphorylated ERK levels at five times IC50 value after 24 hrs by Western blot analysis; type: cell-based; method in brief: as §1
[10] = biological target: T1, Heat shock protein HSP90 (Homo sapiens); test: Inhibition of Hsp90 in human A549 cells assessed as effect on c-Raf protein degradation at 0.5 to 5 times IC50 value after 12 hrs by western blot analysis; type: cell-based
Method in brief: (§3)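 MPER lysates. 15 µg protein per lane, reducing 10% SDS-PAGE, PVDF transfer, immunoblot for EGFR, Her2, C-Raf and Hsp90, chemiluminescent detection.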

[11] = biological target: T1, Heat shock protein HSP90 (Homo sapiens); test: Inhibition of Hsp90 in human A549 cells assessed as effect on EGFR levels at five times IC50 value after 2 to 12 hrs by Western blot analysis; type: cell-based
Method in brief: (§4)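 Lysed in MPER with protease/phosphatase inhibitors, clarified at 14,000g. 15 µg protein per lane run on reducing 10% gels, transferred to PVDF, immunoblotted, detected by HRP chemiluminescence.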

[12] = biological target: T1, Heat shock protein HSP90 (Homo sapiens); test: Inhibition of Hsp90 in human A549 cells assessed as effect on Her2 protein degradation at 0.5 to 5 times IC50 value after 12 hrs by western blot analysis; type: cell-based; method in brief: as §3
[13] = biological target: T1, Heat shock protein HSP90 (Homo sapiens); test: Inhibition of Hsp90 in human A549 cells assessed as decrease in C-Raf levels at five times IC50 value after 2 to 12 hrs by Western blot analysis; type: cell-based; method in brief: as §4
[14] = system: MRC5; test: Cytotoxicity against human MRC5 cells assessed as cell growth inhibition after 72 hrs by MTS assay; type: cell-based; conditions: MRC5, 72 h; method in brief: as §2
[15] = biological target: T1, Heat shock protein HSP90 (Homo sapiens); test: Inhibition of Hsp90 in human A549 cells assessed as effect on EGFR protein degradation at 0.5 to 5 times IC50 value after 12 hrs by western blot analysis; type: cell-based; method in brief: as §3
[16] = system: A549; test: Inhibition of PI3K activity in human A549 cells assessed as effect on phosphorylated Akt level at five times IC50 value after 2 to 12 hrs by Western blot analysis; type: cell-based; method in brief: as §4
[17] = biological target: T2, B-raf/RAF proto-oncogene serine/threonine-protein kinase (Homo sapiens); test: Inhibition of B-Raf/C-Raf in human A549 cells assessed as decrease in phosphorylated MEK levels after 12 hrs by Western blot analysis; type: cell-based
[18] = biological target: T2, B-raf/RAF proto-oncogene serine/threonine-protein kinase (Homo sapiens); test: Inhibition of B-Raf/C-Raf heterodimerization in human A549 cells at five times IC50 value after 24 hrs by SDS-PAGE/Western blot analysis; type: cell-based
Method in brief: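 Lysed in 0.1% NP40, 50 mM Tris pH 7.5, 150 mM NaCl with inhibitors. 500 µg protein incubated with B-Raf antibody overnight at 4 °C, captured on Protein G beads for 3 h at 4 °C, washed, eluted, then SDS-PAGE and immunoblot for c-Raf.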

[19] = biological target: T1, Heat shock protein HSP90 (Homo sapiens); test: Inhibition of Hsp90 in human MCF7 cells assessed as effect on Her2 protein degradation at 0.5 to 5 times IC50 value after 12 hrs by western blot analysis; type: cell-based; method in brief: as §3
[20] = system: A549; test: Effect on total Erk level in human A549 cells at five times IC50 value after 2 to 12 hrs by western blot analysis; type: ADME, cell-based; method in brief: as §4
[21] = biological target: T2, B-raf/RAF proto-oncogene serine/threonine-protein kinase (Homo sapiens); test: Inhibition of B-Raf/C-Raf in human A549 cells assessed as decrease in phosphorylated MEK levels at five times IC50 value by Western blot analysis; type: cell-based; conditions: TDE = time-dependent effect
[22] = biological target: T2, B-raf/RAF proto-oncogene serine/threonine-protein kinase (Homo sapiens); test: Inhibition of B-Raf/C-Raf in human A549 cells assessed as decrease in phosphorylated ERK levels at five times IC50 value by Western blot analysis; type: cell-based; conditions: TDE = time-dependent effect
[23] = system: A549; test: Effect on total Mek level in human A549 cells at five times IC50 value after 2 to 12 hrs by western blot analysis; type: ADME, cell-based; method in brief: as §4
[24] = system: MCF7; test: Cytotoxicity against human MCF7 cells assessed as cell growth inhibition after 72 hrs by MTS assay; type: functional, cell-based; conditions: MCF7, 72 h; method in brief: as §2
[25] = biological target: T2, B-raf/RAF proto-oncogene serine/threonine-protein kinase (Homo sapiens); test: Inhibition of B-Raf/C-Raf in human A549 cells assessed as decrease in phosphorylated ERK levels after 12 hrs by Western blot analysis; type: cell-based
[26] = biological target: T1, Heat shock protein HSP90 (Homo sapiens); test: Inhibition of Hsp90 in human PC3MM2 cells upto 100 uM by luciferase refolding assay; type: cell-based
Method in brief: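 Luciferase-expressing PC3-MM2 cells heat-denatured at 50 °C for 8–12 min until luminescence fell to 1% of initial. 60,000 cells/100 µL added to compound (0–100 µM, 1% DMSO final) and left 1 h to recover. Luciferin/ATP/CoA reagent then added and luminescence read at once. Refolding expressed relative to 1% DMSO wells; triplicate points fitted to dose-response curves.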

[27] = biological target: T1, Heat shock protein HSP90 (Homo sapiens); test: Inhibition of Hsp90 in human MCF7 cells assessed as effect on c-Raf protein degradation at 0.5 to 5 times IC50 value after 12 hrs by western blot analysis; type: cell-based; method in brief: as §3
[28] = system: A549; test: Effect of total Akt levels in human A549 cells at five times IC50 value after 2 to 12 hrs by Western blot analysis; type: ADME, cell-based; method in brief: as §4
[29] = biological target: T1, Heat shock protein HSP90 (Homo sapiens); test: Inhibition of Hsp90 in human MCF7 cells assessed as effect on EGFR protein degradation at 0.5 to 5 times IC50 value after 12 hrs by western blot analysis; type: cell-based; method in brief: as §3
[30] = system: A549; test: Effect on B-Raf level in human A549 cells at five times IC50 value after 12 to 24 hrs by Western blot analysis; type: ADME, cell-based; method in brief: as §1
[31] = biological target: T1, Heat shock protein HSP90 (Homo sapiens); test: Inhibition of Hsp90 in human MCF7 cells assessed as decrease in C-Raf levels at five times IC50 value after 12 hrs by Western blot analysis; type: cell-based; method in brief: as §3
[32] = biological target: T1, Heat shock protein HSP90 (Homo sapiens); test: Inhibition of Hsp90 in human MCF7 cells assessed as decrease in EGFR levels at five times IC50 value after 12 hrs by Western blot analysis; type: cell-based; method in brief: as §3
[33] = biological target: T1, Heat shock protein HSP90 (Homo sapiens); test: Inhibition of Hsp90 in human A549 cells assessed as decrease in EGFR levels at five times IC50 value after 12 hrs by Western blot analysis; type: cell-based
[34] = biological target: T1, Heat shock protein HSP90 (Homo sapiens); test: Inhibition of Hsp90 in human MCF7 cells assessed as decrease in Her2 levels at five times IC50 value after 12 hrs by Western blot analysis; type: cell-based; method in brief: as §3
[35] = biological target: T1, Heat shock protein HSP90 (Homo sapiens); test: Inhibition of Hsp90 in human A549 cells assessed as decrease in Her2 levels at five times IC50 value after 12 hrs by Western blot analysis; type: cell-based
[36] = biological target: T1, Heat shock protein HSP90 (Homo sapiens); test: Inhibition of Hsp90 in human A549 cells assessed as decrease in C-Raf levels at five times IC50 value after 12 hrs by Western blot analysis; type: cell-based
[37] = system: MCF7; test: Effect on Hsp90 expression in human MCF7 cells at 0.5 to 5 times IC50 value after 12 hrs by western blot analysis; type: ADME, cell-based; conditions: mcf7, 12 h; method in brief: as §3

T2 sequence (P04049 whole entry, looked up): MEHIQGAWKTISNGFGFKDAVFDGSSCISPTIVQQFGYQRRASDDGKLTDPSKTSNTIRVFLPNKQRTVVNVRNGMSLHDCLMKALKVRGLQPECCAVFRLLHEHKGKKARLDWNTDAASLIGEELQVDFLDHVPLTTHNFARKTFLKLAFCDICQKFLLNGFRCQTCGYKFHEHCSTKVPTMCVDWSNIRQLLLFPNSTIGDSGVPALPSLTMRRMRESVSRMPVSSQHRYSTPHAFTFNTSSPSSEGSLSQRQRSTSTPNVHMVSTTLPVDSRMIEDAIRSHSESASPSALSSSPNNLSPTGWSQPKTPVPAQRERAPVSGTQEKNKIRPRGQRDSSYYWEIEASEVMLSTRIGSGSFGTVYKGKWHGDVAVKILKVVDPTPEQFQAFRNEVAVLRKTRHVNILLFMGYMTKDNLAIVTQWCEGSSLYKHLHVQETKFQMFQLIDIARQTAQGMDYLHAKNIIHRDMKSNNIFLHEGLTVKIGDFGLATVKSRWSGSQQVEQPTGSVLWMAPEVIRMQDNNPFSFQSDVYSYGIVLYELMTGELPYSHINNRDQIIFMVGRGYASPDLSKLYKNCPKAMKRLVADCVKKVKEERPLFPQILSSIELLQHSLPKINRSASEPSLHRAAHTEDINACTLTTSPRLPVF
T2 sequence (P15056 whole entry, looked up): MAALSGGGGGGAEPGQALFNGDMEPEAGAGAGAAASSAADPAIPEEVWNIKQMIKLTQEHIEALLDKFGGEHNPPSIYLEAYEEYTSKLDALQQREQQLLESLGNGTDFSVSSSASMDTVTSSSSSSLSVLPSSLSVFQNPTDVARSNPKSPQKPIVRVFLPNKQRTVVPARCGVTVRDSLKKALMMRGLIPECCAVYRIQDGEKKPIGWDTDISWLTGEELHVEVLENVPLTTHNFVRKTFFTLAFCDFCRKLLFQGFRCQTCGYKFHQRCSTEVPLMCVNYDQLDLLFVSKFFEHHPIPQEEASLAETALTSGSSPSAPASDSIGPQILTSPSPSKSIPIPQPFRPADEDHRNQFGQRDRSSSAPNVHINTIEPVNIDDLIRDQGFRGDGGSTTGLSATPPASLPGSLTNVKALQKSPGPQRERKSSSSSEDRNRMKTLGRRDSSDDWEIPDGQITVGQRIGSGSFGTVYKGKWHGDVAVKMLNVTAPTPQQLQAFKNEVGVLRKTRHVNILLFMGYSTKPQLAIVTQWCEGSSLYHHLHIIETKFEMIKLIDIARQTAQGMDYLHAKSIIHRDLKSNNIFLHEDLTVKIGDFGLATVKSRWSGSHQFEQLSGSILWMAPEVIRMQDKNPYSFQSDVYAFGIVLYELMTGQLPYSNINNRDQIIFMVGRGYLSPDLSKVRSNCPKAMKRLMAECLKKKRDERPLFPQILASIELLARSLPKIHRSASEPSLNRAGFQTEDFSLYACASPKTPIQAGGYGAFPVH

Compound: CO[C@@H]1[C@@H](OC(N)=O)[C@@H](O)[C@H](Oc2ccc3c(O)c(NC(=O)c4ccc(O)c(CC=C(C)C)c4)c(=O)oc3c2C)OC1(C)C [NOVOBIOCIN]
- IC50 [5]: 700000 nM

Compound: CCCS(=O)(=O)Nc1ccc(F)c(C(=O)c2c[nH]c3ncc(-c4ccc(Cl)cc4)cc23)c1F [VEMURAFENIB]
- Activity [30]: Non-toxic

Compound: Cc1c(OC2CCN(C)CC2)ccc2cc(NC(=O)Nc3ccccc3)c(=O)oc12
- inhibition [31]: Active
- inhibition [32]: Active
- inhibition [33]: Active
- inhibition [34]: Active
- inhibition [35]: Active
- IC50 [14]: 3600 nM
- IC50 [2]: 240 nM
- inhibition [36]: Active
- IC50 [24]: 770 nM
- Activity [37]: Non-toxic

Compound: N#Cc1c(Oc2ccc(F)c(NC(=O)Cc3cccc(C(F)(F)F)c3)c2)ccc2nc(NC(=O)C3CC3)sc12
- Activity [30]: Non-toxic
- IC50 [2]: 1700 nM

Further lines, with some results ahead:

- inhibition [1]: Active
- inhibition [3]: Active
- inhibition [4]: Active
Compound: Cc1c(OC2CCN(C)CC2)ccc2cc(NC(=O)Nc3cccc(-c4ccccc4)c3)c(=O)oc12
- IC50 [2]: 60 nM

- inhibition [6]: Active
- inhibition [7]: Active
- inhibition [8]: inactive
- inhibition [9]: inactive
Compound: COc1cccc(-c2cccc(NC(=O)Nc3cc4ccc(OC5CCN(C)CC5)c(C)c4oc3=O)c2)c1
- IC50 [2]: 280 nM

- inhibition [6]: Active
- inhibition [7]: Active
- inhibition [8]: inactive
- inhibition [9]: inactive
Compound: COc1ccc(NC(=O)Nc2cc3ccc(OC4CCN(C)CC4)c(C)c3oc2=O)cc1-c1ccccc1
- IC50 [2]: 410 nM

- inhibition [10]: inactive
- inhibition [11]: inactive
- inhibition [12]: inactive
- inhibition [13]: inactive
- inhibition [15]: inactive
- inhibition [17]: Dose-dependent effect
- inhibition [18]: Active
- inhibition [19]: inactive
- inhibition [21]: tde
- inhibition [22]: tde
- inhibition [25]: Dose-dependent effect
- inhibition [26]: inactive
- inhibition [27]: inactive
- inhibition [29]: inactive
Compound: COc1cccc(-c2cc(NC(=O)Nc3cc4ccc(OC5CCN(C)CC5)c(C)c4oc3=O)ccc2OC)c1
- IC50 [14]: 4300 nM
- Activity [16]: inactive
- IC50 [2]: 150 nM
- Activity [20]: Non-toxic
- Activity [23]: Non-toxic
- IC50 [24]: 170 nM
- Activity [28]: Non-toxic
